Screening data as filed in PubChem BioAssay.
STAT1 act: STAT1 signaling activation; AID 932; NIH 3T3 STAT1-luciferase reporter, IFN-gamma, luminescence; 100% = IFN-gamma alone, no compound; 2.6% of 200,000 active; activation (% of control), % at 5.5 µM;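 active means activation above the screen-wide mean activation plus 3 SD, cut at about 130% in these data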;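 further: raw ratio to IFN-gamma control signal so 100% means no change and 0% no light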
FLuc inhib CS: inhibits firefly luciferase, flagging false hits in luciferase inhibition screens | P08659 | ATPLite firefly luciferase biochemical luminescence, 10 min | inhibition, % at 10 µM | 1.5% of 200,000 active | AID 1006;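 active means inhibition above about 50% when tested at 10 µM, limit read from the data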
Target sequence (P08659 whole entry, looked up): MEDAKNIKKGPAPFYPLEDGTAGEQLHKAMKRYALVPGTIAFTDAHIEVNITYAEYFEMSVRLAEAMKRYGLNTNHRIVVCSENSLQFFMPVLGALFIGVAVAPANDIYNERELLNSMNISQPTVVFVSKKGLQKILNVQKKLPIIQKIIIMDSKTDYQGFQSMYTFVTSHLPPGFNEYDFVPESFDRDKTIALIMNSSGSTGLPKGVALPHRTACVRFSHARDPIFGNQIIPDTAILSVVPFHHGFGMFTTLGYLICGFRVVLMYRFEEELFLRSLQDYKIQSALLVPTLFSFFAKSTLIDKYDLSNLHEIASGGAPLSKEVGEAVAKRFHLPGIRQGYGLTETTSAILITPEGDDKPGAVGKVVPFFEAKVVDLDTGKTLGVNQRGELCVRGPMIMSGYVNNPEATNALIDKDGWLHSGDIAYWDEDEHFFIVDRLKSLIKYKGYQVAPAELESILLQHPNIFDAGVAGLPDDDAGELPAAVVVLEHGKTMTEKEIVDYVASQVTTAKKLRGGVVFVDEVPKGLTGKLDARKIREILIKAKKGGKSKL
APP 5'UTR act: activates APP 5'UTR luciferase reporter; SH-SY5Y APP 5'UTR luciferase reporter, luminescence; zero percent = DMSO vehicle wells; 1% of 190,000 active; activation, % at 2 µM;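 active means activation above a set limit, based on mean plus 3 SD of controls, cut at about 140% in these data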
FLuc stim CS: affects firefly luciferase, flagging false hits in luciferase stimulation screens. P08659. ATPlite luciferase biochemical, luminescence, 10 min; 0 = ATP-free wells, 1 = DMSO control. activation factor at 10 µM. 200,000 tested, under 10 active. AID 1027;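 active means luciferase activation factor, scaled between plate controls, of at least 2 with compound at 10 µM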
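System: cell-free luciferase reagent; medium: PBS as buffer for the ATP substrate; doses: test compounds dosed from 2 mM stocks in 100% DMSO; incubation: 10 min, room temperature; measured by: luminescence from luciferase reaction; read-out: luciferase activation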
NF-kB neuron act: compounds increasing NF-kB expression in human neuronal cells; NF-kB reporter expression; stronger effect = higher value; fold change at 12.5 µM; 1.6% of 190,000 active; in the data active means fold change above about 3.3
Starred values were filed as active, the others as inactive. Compounds with a hit are over-represented: about 4.3% of the library has one in this group of screens.

What do the screens show for `O=C(Nc1cccc(-c2nnc(-c3ccccc3)o2)c1)C1CC1`?
STAT1 act: 121.0; FLuc inhib CS: 5.5; APP 5'UTR act: 31.4; FLuc stim CS: 0.9; NF-kB neuron act: 1.09

How did CN1C(=O)/C(=C/C=C2\SCCN2C)N(C)C1=S do in these assays?
STAT1 act: 132.1*; FLuc inhib CS: 13.3; APP 5'UTR act: 74.8; FLuc stim CS: 0.9; NF-kB neuron act: 5.26*

How did COc1ccc(NC(=O)/C=C/c2ccco2)cn1 do in these assays?
STAT1 act: 125.6; FLuc inhib CS: 29.7; APP 5'UTR act: 68.7; FLuc stim CS: 0.7; NF-kB neuron act: 2.28

Results for O=c1[nH]c(N/N=C/c2ccccc2)nc2ccccc12 ?
STAT1 act: 144.7*; FLuc inhib CS: 67.3*; APP 5'UTR act: 139.7*; FLuc stim CS: 0.3; NF-kB neuron act: 2.99

What do the screens show for `CC(=O)N1CC(=O)N=C1SCC(=O)Nc1nc(C)c(-c2ccccc2)s1`?
STAT1 act: 79.1; FLuc inhib CS: 1.2; APP 5'UTR act: 1.6; FLuc stim CS: 1; NF-kB neuron act: 1.49

How did Cc1ccc(S(=O)(=O)Nc2n[nH]nc2C(=O)NC2CCCCC2)cc1 do in these assays?
STAT1 act: 97.8; FLuc inhib CS: -6.1; APP 5'UTR act: -1.5; FLuc stim CS: 1.1; NF-kB neuron act: 1.67

How did COCCn1c(C)cc(/C=C2/NC(=O)N(c3cccc(Cl)c3)C2=O)c1C do in these assays?
STAT1 act: 137.8*; FLuc inhib CS: 1.8; APP 5'UTR act: 56.6; FLuc stim CS: 1; NF-kB neuron act: 0.97

What do the screens show for `O=C1Nc2ccccc2C1(O)C/C(=N/O)c1ccccc1` (stereo unspecified)?
STAT1 act: 98.5; FLuc inhib CS: -8.5; APP 5'UTR act: 23.7; FLuc stim CS: 1.1; NF-kB neuron act: 1.05

What do the screens show for `O=C(Nc1nc2ccccc2s1)c1cnccn1`?
STAT1 act: 116.3; FLuc inhib CS: 59.3*; APP 5'UTR act: 55.5; FLuc stim CS: 0.4; NF-kB neuron act: 4.01*

How did CCOC(=O)c1sc(=NC(=O)c2ccc(C)c(C)c2)n(C)c1C do in these assays?
STAT1 act: 127.2; FLuc inhib CS: 14.2; APP 5'UTR act: 129.2; FLuc stim CS: 0.9; NF-kB neuron act: 1.02

How did CC(C)(C)c1csc(N/N=C/c2cccnc2)n1 do in these assays?
STAT1 act: 150.4*; FLuc inhib CS: 28.0; APP 5'UTR act: 77.1; FLuc stim CS: 0.7; NF-kB neuron act: 3.02

How did CCCCNC(=O)c1c(N)n(/N=C/c2ccccn2)c2nc3ccccc3nc12 do in these assays?
STAT1 act: 98.4; FLuc inhib CS: -7.3; APP 5'UTR act: 1.9; FLuc stim CS: 1.1; NF-kB neuron act: 0.79

How did O=C(COc1cc(F)ccc1[N+](=O)[O-])Nc1cccc(Br)c1 do in these assays?
STAT1 act: 128.9*; FLuc inhib CS: -4.4; APP 5'UTR act: 40.4; FLuc stim CS: 1; NF-kB neuron act: 1.34

How did CC(=O)Nc1ccc(N/C=C/C(=O)c2ccc(C)o2)cc1 do in these assays?
STAT1 act: 143.3*; FLuc inhib CS: 32.5; APP 5'UTR act: 24.8; FLuc stim CS: 0.7; NF-kB neuron act: 1.29

Results for CCCOc1cccc(C(=O)Nc2ccc(Br)cc2F)c1 ?
STAT1 act: 135.9*; FLuc inhib CS: 9.7; APP 5'UTR act: 128.4; FLuc stim CS: 0.9; NF-kB neuron act: 2.52

How did CC(=O)NC1(c2ccccc2)CCN(CC(=O)N2CCC(C)CC2)CC1 do in these assays?
STAT1 act: 97.2; FLuc inhib CS: -4.9; APP 5'UTR act: -1.0; FLuc stim CS: 1; NF-kB neuron act: 1.18

Results for O=C(COc1ccc(Br)cc1Br)NC1CCCC1 ?
STAT1 act: 140.9*; FLuc inhib CS: 6.8; APP 5'UTR act: 52.9; FLuc stim CS: 0.9; NF-kB neuron act: 2.73

Results for O=C1NN(c2ccccc2)C(=O)/C1=C\c1cccc(OC(=O)c2cccs2)c1 ?
STAT1 act: 100.1; FLuc inhib CS: 20.3; APP 5'UTR act: 0.3; FLuc stim CS: 0.8; NF-kB neuron act: 1.33

What do the screens show for `Clc1ccc(-c2nc3nc4ccccc4nc3n2Cc2ccco2)cc1`?
STAT1 act: 127.4; FLuc inhib CS: 11.4; APP 5'UTR act: 50.8; FLuc stim CS: 0.9; NF-kB neuron act: 3.74*

How did Cc1ccc(C(=O)Oc2oc(-c3ccccc3)nc2C=Nc2ccc(N(C)C)cc2)cc1 do in these assays?
STAT1 act: 149.0*; FLuc inhib CS: 32.1; APP 5'UTR act: 145.9*; FLuc stim CS: 0.7; NF-kB neuron act: 1.1

How did CCOC(=O)c1sc(=NC(=O)c2cccs2)n(C)c1C do in these assays?
STAT1 act: 132.9*; FLuc inhib CS: 47.4; APP 5'UTR act: 140.9*; FLuc stim CS: 0.5; NF-kB neuron act: 5.39*

What do the screens show for `Nc1cc(-c2ccc(Cl)cc2)nn1-c1ccccc1`?
STAT1 act: 148.7*; FLuc inhib CS: 30.4; APP 5'UTR act: 88.3; FLuc stim CS: 0.7; NF-kB neuron act: 2.65

What do the screens show for `CN1C(=O)C(O)(CC(=O)c2cccnc2)c2ccccc21` (stereo unspecified)?
STAT1 act: 112.2; FLuc inhib CS: -4.1; APP 5'UTR act: -7.8; FLuc stim CS: 1; NF-kB neuron act: 1.29

What do the screens show for `O=C(Cc1cnc2ncnn2c1)N1CCc2c([nH]c3ccccc23)C1c1ccccn1` (stereo unspecified)?
STAT1 act: 94.8; FLuc inhib CS: -1.2; APP 5'UTR act: 42.5; FLuc stim CS: 1; NF-kB neuron act: 1.02

What do the screens show for `Cc1ccc(-c2nn3cnnc3c3ccccc23)cc1C`?
STAT1 act: 90.5; FLuc inhib CS: -4.3; APP 5'UTR act: 30.9; FLuc stim CS: 1; NF-kB neuron act: 0.69

How did COc1ccc2nc(NC(=O)c3ccoc3C)sc2c1 do in these assays?
STAT1 act: 102.3; FLuc inhib CS: 51.2*; APP 5'UTR act: 142.4*; FLuc stim CS: 0.5; NF-kB neuron act: 10.9*

What do the screens show for `O=C(Nc1cc2cc([N+](=O)[O-])ccc2oc1=O)c1cccs1`?
STAT1 act: 122.4; FLuc inhib CS: 3.1; APP 5'UTR act: 5.7; FLuc stim CS: 1; NF-kB neuron act: 1.02

What do the screens show for `CCOc1ccc(C2C(C(C)=O)=C(O)C(=O)N2CCc2c[nH]c3ccccc23)cc1` (stereo unspecified)?
STAT1 act: 96.0; FLuc inhib CS: -8.4; APP 5'UTR act: 30.9; FLuc stim CS: 1.1; NF-kB neuron act: 1.1

How did COc1ccc(NC(=O)c2cccc(OC(F)F)c2)cc1Cl do in these assays?
STAT1 act: 113.4; FLuc inhib CS: 14.4; APP 5'UTR act: 115.6; FLuc stim CS: 0.9; NF-kB neuron act: 2.67

What do the screens show for `O=C(Cc1ccc(Br)c2ccccc12)N/N=C/c1ccccn1`?
STAT1 act: 77.7; FLuc inhib CS: -5.5; APP 5'UTR act: -6.2; FLuc stim CS: 1.1; NF-kB neuron act: 0.72

How did O=C(Nc1cccnc1Cl)c1noc2c1CCc1ccccc1-2 do in these assays?
STAT1 act: 134.9*; FLuc inhib CS: 17.6; APP 5'UTR act: 102.9; FLuc stim CS: 0.8; NF-kB neuron act: 2.58

How did C/C(=N/OC(=O)C1CC1)c1cc(-c2ccc(Cl)cc2)no1 do in these assays?
STAT1 act: 136.2*; FLuc inhib CS: 10.5; APP 5'UTR act: 88.4; FLuc stim CS: 0.9; NF-kB neuron act: 2.5

What do the screens show for `O=C(N/N=C/c1ccc([N+](=O)[O-])o1)c1cc(-c2cccc(Br)c2)nc2ccccc12`?
STAT1 act: 96.8; FLuc inhib CS: 17.2; APP 5'UTR act: 1.6; FLuc stim CS: 0.8; NF-kB neuron act: 1.38

How did CCNC(=S)N/N=C/c1ccc(OCC(=O)Nc2ccc(C)cc2)cc1 do in these assays?
STAT1 act: 97.7; FLuc inhib CS: -3.6; APP 5'UTR act: 1.3; FLuc stim CS: 1; NF-kB neuron act: 0.98
